# Screens: PubChem BioAssay, Broad Institute
# In the library only some 1.2% were active in any assay of this set; here they are far more common.
# RAD52 anneal inh – blocks human RAD52 DNA annealing; inhibition, % at 18.7 µM; AID 651710; actives 0.46% (n = 360,000); recombinant RAD52 DNA annealing, FRET fluorescence;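 active means every replicate showing at least 50% inhibition; inconclusive means mean inhibition at least 50% but not in every replicate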
# Target sequence (P43351 whole entry, looked up): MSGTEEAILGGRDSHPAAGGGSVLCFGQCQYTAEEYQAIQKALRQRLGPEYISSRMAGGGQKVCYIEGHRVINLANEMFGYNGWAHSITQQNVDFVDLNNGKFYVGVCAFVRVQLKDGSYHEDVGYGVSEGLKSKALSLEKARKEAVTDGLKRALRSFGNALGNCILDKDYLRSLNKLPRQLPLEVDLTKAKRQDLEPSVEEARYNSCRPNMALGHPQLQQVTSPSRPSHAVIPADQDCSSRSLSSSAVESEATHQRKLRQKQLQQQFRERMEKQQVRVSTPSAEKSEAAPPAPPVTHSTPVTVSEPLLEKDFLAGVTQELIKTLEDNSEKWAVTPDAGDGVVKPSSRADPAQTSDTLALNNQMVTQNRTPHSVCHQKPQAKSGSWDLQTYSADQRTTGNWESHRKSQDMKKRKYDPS
# AF4-AF9 inh – MLL-AF4/AF9 protein interaction inhibition | AlphaScreen, biotin-AF4 peptide binding to FLAG-AF9 | inhibition, % at 10 µM | actives 0.47% (n = 350,000) | AID 651704;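 active means every replicate reaching a set inhibition limit, whatever the replicate mean, cut at about 25% in these data; inconclusive means mean inhibition reaches that limit but some replicates miss it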;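 further: 0% = plate neutral control median and 100% = total signal loss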
# RAD54 inh – inhibitors of human RAD54 branch migration. actives 0.14% (n = 360,000). AID 602329. inhibition, % at 10.4 µM. Q92698. RAD54 Holliday junction branch migration, FAM/BHQ fluorescence;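 active means mean normalized replicate activity at least 40 and at least half of replicates scoring 40 or more; inconclusive means only one of the two criteria met; inactive means mean below 40 and under half of replicates reaching 40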;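 further: 0% = median of neutral control wells and 100% = median of positive control wells; inhibitors cause a drop in the FAM fluorescence signal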
# Glyco luc inh – blocks N-linked glycosylation in D54 reporter cells | actives 0.23% (n = 360,000) | reporter increase, % at 12.5 µM | D54 ERlucT glycosylation luciferase reporter, 24 h; percent of 100 nM tunicamycin response;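 active means mean luciferase reporter signal, scaled so untreated is 0 and the glycosylation-blocking control 100, at or above a set limit in every replicate; inconclusive means mean reaches the limit but not every replicate does; inactive means mean below the limit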;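 further: luciferase carries N-glycosylation sites so blocking glycosylation raises the light; 0% = median of neutral control wells and 100% = median of 100 nM tunicamycin wells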
# FN deposit inh – fibronectin deposition inhibition. AH1F fibroblasts, Alexa488-fibronectin deposition fluorescence, overnight. AID 743247. actives 0.086% (n = 350,000). inhibition, % at 12.6 µM;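 active means mean inhibition across replicates of 30% or more, regardless of how many single replicates reach that level; inconclusive means mean under 30% yet at least half of replicates reach 30%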;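 further: positive control wells lacked labelled fibronectin entirely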
#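 Assay system: AH1F fibroblast monolayer, labelled fibronectin deposition. Amount: 10000 cells per well. Also added: labelled fibronectin 24 nM. Compound: single-point pinned compound. Incubation: cell attachment 1 h, compound and FN exposure overnight. Detection: fluorescence after three HBSS washes, excitation 485 nm, emission 525 nm. Read-out: inhibition of fibronectin deposition signal.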
# NSD2 inh – NSD2 (human) methyltransferase inhibition. O96028. NSD2 peptide methylation, AlphaScreen, 120 min. inhibition, % at 12.5 µM. actives 0.54% (n = 310,000); in the data active means inhibition above about 50%
# The depositor's hits bear a star; ? = inconclusive; · = not tested or not shown.
SMILES,RAD52 anneal inh,AF4-AF9 inh,RAD54 inh,Glyco luc inh,FN deposit inh,NSD2 inh
COc1ccc(NC(=O)N2CCCCN3[C@@H](CO)[C@@H](c4ccc(C5=CCCC5)cc4)[C@@H]3C2)cc1,53.8*,13.1,-13.2,·,·,·
Cc1ccc(C)n1/N=C1/NC(=O)CS1,·,·,-3.1,-1.1,5.6,143.9*
C[C@@H]1CCCCO[C@@H](CN(C)Cc2ccccc2)[C@H](C)CN([C@@H](C)CO)C(=O)c2cc(NS(=O)(=O)c3cccs3)ccc2O1,5.2,1.3,19.3,·,-4.9,·
C[C@@H]1CCCCO[C@@H](CN(C)Cc2ccc3c(c2)OCO3)[C@@H](C)CN([C@H](C)CO)C(=O)c2cc(N(C)C)ccc2O1,7.8,15.4,-12.7,0.4,-6.5,·
CN(CC(=O)Nc1cccc(F)c1)C(=O)Cn1c(=O)cnc2ccccc21,-4.3,29.0*,·,1.4,13.5,-5.1
O=C(c1ccc(F)cc1)c1c[nH]c(C(=O)NCC2CCCO2)c1 (centres undefined),·,·,·,·,·,4.4
Cn1cnc2nc[nH]c2c1=S,-11.3,-3.1,2.5,1.6,-9.7,-0.6
COc1cc2nc(N(CCCN(C)C)C(=O)c3ccc(S(=O)(=O)N4CCc5ccccc5C4)cc3)sc2cc1OC,49.5,1.6,14.1,-7.0,1.6,1.2
COCC#Cc1ccc2c(c1)O[C@H](CN(C)C(=O)Nc1ccccc1F)[C@H](C)CN([C@@H](C)CO)S2(=O)=O,-1.2,-5.5,3.8,·,·,·
COc1ccc(C=CC(=O)c2ccc(OC)c(OC)c2)cc1O,-9.9,6.2,4.9,?,3.3,10.6
COc1ccc(NC(=O)N2CCCCN3[C@H](C2)[C@@H](c2ccc(-c4ccccc4F)cc2)[C@@H]3CO)cc1,35.6,-9.4,8.0,·,11.3,·
Cc1ccc(NCCCn2cnc(C(=O)Nc3ccc(C)c(C)c3)n2)cc1C,4.2,-3.8,-25.2,-3.2,3.4,·
C[C@@H]1CCCCO[C@@H](CN(C)Cc2ccc(Cl)c(Cl)c2)[C@H](C)CN([C@H](C)CO)C(=O)c2cc(N(C)C)ccc2O1,-43.8,60.7*,6.7,·,·,·
C[C@@H]1CN([C@H](C)CO)C(=O)CCCn2cc(nn2)CO[C@H]1CN(C)C,-6.3,-0.9,-4.3,·,-7.4,·
COc1cc(-c2noc(C)c2/C=C/c2ccc(OC(C)=O)cc2)cc(OC)c1OC,-13.7,-0.7,-9.5,27.1*,2.9,·
C#CCOCCOCCOCCNc1nc(N2CCN(C(=O)[C@H]([C@@H](C)O)n3cc(CCCCN)nn3)CC2)nc(N2CCN(C(=O)[C@H](CCCCN)n3cc(CCCC)nn3)CC2)n1,34.6,13.2,-42.3,-1.1,-0.9,·
Cc1cc(N2CCN(c3ncccn3)CC2)nc2c(C)cccc12,-9.6,41.1*,0.6,-3.2,-4.8,-3.8
C[C@@H]1CCCCO[C@@H](CN(C)Cc2ccc(C(=O)O)cc2)[C@H](C)CN([C@H](C)CO)C(=O)c2cc(NC(=O)c3ccncc3)ccc2O1,104.0*,-1.4,-5.5,·,·,·
CC[C@]12C(=O)N(C)C[C@H]([C@@H]3C(=O)N(C)C(=O)[C@@H]31)N2C(=O)c1ccc(C)cc1,-8.4,50.9*,-0.8,3.1,-12.5,·
O=C(/C=C/c1ccccc1)c1ccc2c3c(cccc13)CC2,·,·,·,46.6*,-4.0,0.0
Nc1cc2nn(-c3ccccc3)nc2cc1Cl,13.8,1.7,·,-4.5,-2.6,52.2*
CCC(=O)Nc1ccc2c(c1)C(=O)N(C)C[C@H](OC)[C@H](C)CN(C(=O)CC1CC1)[C@H](C)CO2,-4.9,-1.2,-8.5,·,3.7,·
O=C(COc1ccccc1)NCc1ccccc1,·,·,0.0,0.5,0.2,-0.2
C[C@H]1CN([C@@H](C)CO)C(=O)c2cccc(NC(=O)Nc3ccc4c(c3)OCO4)c2O[C@H]1CN(C)C(=O)Nc1ccc2c(c1)OCO2,8.2,8.6,0.5,·,·,·
C[C@@H]1CN([C@@H](C)CO)C(=O)c2cc(NC(=O)c3ccncc3)ccc2O[C@@H](C)CCCCO[C@H]1CN(C)Cc1ccc(C(=O)O)cc1,95.8*,-3.4,1.3,·,·,·
SMILES,RAD52 anneal inh,AF4-AF9 inh,RAD54 inh,Glyco luc inh,FN deposit inh,NSD2 inh
C[C@@H]1CN([C@H](C)CO)C(=O)Cc2cc(N(C)C)ccc2O[C@@H]1CN(C)Cc1ccc(-c2ccccc2)cc1,2.7,44.0*,-6.4,·,-1.8,·
CN1CCN(C(=O)CCN2C(=O)/C(=C/c3cccc(Br)c3)SC2=S)CC1,-15.6,3.9,19.8,10.8,5.4,-0.1
CC(C)NC(=O)N(C)C[C@H]1Oc2ccc(NS(=O)(=O)c3ccc(Cl)cc3)cc2CC(=O)N([C@H](C)CO)C[C@@H]1C,·,-1.2,·,·,·,·
O=C(CN1CCOCC1)NCC[C@@H]1CC[C@H](NC(=O)Nc2ccc(Cl)cc2)[C@@H](CO)O1,-1.3,0.1,-19.5,·,·,·
CO[C@H]1CN(C)C(=O)c2cc(NC(=O)Cc3ccccc3)ccc2OC[C@H](C)NC[C@H]1C,17.3,1.4,3.6,·,-4.6,·
COc1cccc(-c2ccc(C3[C@@H]4CN(C(=O)c5ccc(F)cc5)C[C@H]3N4)cc2)c1 (some centres undefined),52.0*,4.1,·,·,1.0,·
Cc1nnc(C)c2c(C)n(C(c3ccccc3)c3ccccc3)c(C)c12,2.3,30.2*,-9.0,-0.7,·,10.7
CCN1CCN(Cc2ccc(NC(=O)c3ccc(C)c(NC(=O)c4cncc(-c5cccs5)c4)c3)cc2C(F)(F)F)CC1,·,·,-8.6,-22.0,·,·
O=C(N[C@@H]1CC[C@@H](CC(=O)N2CCC(Cc3ccccc3)CC2)O[C@H]1CO)c1cnccn1,-12.7,-2.2,-2.0,·,9.2,·
C[C@H](CO)N1C[C@H](C)[C@@H](CN(C)Cc2ccc(-c3ccccc3)cc2)Oc2ccc(N(C)C)cc2CC1=O,1.6,58.8*,-20.7,·,6.3,·
C[C@H]1CCCCO[C@H](CN(C)C(=O)Nc2ccc(F)cc2)[C@@H](C)CN([C@@H](C)CO)C(=O)c2cc(NC(=O)C3CCCCC3)ccc2O1,3.0,0.8,4.1,·,·,·
COC(=O)C1=CN(Cc2ccccc2)C=C(C(=O)OC)C1c1ccc(OC)c(OC)c1,-10.3,-10.1,-22.5,0.1,0.2,-30.0
CCC(CC)NCCOC(=O)c1ccc([N+](=O)[O-])cc1,0.5,26.1*,-5.0,2.0,8.2,16.1
